This is a sample that favours compounds with a hit; in the whole collection about 3.5% have one here.
rRNA inh HTS: inhibits bacterial ribosomal RNA function over humanized ribosomes; E. coli WT GFP vs humanized-ribosome RFP mutants, fluorescence, 24 h; stronger effect = lower value; DMSO median 0, no signal -100; GFP signal change (wild-type ribosome), % (test concentration not listed); 1.6% of 350,000 active; AID 720706;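 active = significant combined selectivity score with lowered wild-type GFP, culture density cut under 30%, mutant RFP and density less affected; inactive = any of these conditions unmet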
HIV Env fusion: blocks HIV Env-driven cell-cell fusion; HeLa-JRFL Env/CEM21 cell fusion, luciferase; inhibition, % at 12.3 µM; 1.1% of 360,000 active;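 active = mean replicate inhibition score of at least 50 and every replicate individually at or above 50; inconclusive = only one of the two criteria met; inactive = mean below 50 and not all replicates reaching 50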;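 also: 0% = plate neutral controls and 100% = maraviroc near 300 nM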
PGC1a acetyl inh: PGC1a acetylation modulation, inhibitor mode; U2OS PGC1a acetylation, AlphaScreen anti-acetyl-lysine; with virally co-expressed GCN5 acetyltransferase; inhibition, % at 15.6 µM; 0.17% of 350,000 active; AID 651687;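 active = every replicate shows inhibition of at least 40%; inconclusive = mean inhibition at least 40% but some replicate below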;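 also: 0% = neutral control wells and 100% = positive control wells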
FGF22 binding: binders of recombinant human FGF22 by thermal shift | Q9HCT0 | SYPRO orange fluorescence; percent of sucrose octasulfate shift, DMSO zero | activity (Tm shift, normalised), % at 9.99 µM | 1.5% of 340,000 active | AID 651658;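 active = mean Tm shift, scaled 0 neutral to 100 positive control, at about 1.3% or above, every replicate too, limit read from the data; inconclusive = no clear call, values can overlap the other calls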
ERAP1 inh: ERAP1 (human) enzyme inhibition | Q9NZ08 | recombinant ERAP1, Leu-AMC fluorescence, 60 min | inhibition, % at 10.7 µM | 0.15% of 340,000 active | AID 652197;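 active = mean replicate inhibition of at least 30%, or all replicates individually reaching that 30% level; inactive = mean below 30% and not every replicate reaching it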;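 also: 0% = neutral control wells and 100% = L-leucinethiol positive control wells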
Target sequence (Q9NZ08 whole entry, looked up): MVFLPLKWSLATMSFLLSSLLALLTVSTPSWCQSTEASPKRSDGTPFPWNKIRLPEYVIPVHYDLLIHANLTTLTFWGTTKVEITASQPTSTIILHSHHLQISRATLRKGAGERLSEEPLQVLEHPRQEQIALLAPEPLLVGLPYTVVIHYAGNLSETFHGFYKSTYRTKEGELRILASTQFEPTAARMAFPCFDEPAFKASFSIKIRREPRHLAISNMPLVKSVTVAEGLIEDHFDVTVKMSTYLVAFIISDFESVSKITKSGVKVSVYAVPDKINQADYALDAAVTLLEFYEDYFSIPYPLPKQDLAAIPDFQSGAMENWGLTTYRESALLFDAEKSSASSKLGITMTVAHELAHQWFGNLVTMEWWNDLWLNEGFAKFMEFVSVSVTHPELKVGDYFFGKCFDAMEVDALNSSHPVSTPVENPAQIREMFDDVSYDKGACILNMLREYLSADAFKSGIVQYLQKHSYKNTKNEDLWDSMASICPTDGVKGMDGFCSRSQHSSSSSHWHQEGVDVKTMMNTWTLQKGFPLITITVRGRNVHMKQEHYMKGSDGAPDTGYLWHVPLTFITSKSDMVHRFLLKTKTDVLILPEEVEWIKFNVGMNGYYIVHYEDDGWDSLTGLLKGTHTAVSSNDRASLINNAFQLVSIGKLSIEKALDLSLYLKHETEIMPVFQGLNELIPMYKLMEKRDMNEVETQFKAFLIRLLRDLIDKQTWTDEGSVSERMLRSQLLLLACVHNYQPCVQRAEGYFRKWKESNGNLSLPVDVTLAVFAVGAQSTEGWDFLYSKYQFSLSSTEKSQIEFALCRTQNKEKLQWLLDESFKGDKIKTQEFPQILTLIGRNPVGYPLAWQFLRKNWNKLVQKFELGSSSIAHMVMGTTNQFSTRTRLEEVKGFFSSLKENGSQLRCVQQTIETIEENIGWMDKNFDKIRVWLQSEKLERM
Cneo AK release: Cryptococcus neoformans lysis via adenylate kinase release; C. neoformans lysis, adenylate kinase release luminescence, 4 h; normalised: neutral wells 0, clomiphene wells 100; lysis activity, % at 15 µM; 0.2% of 360,000 active; AID 651654;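 active = mean lysis activity across replicates of at least 80%, whatever share of replicates individually reach that level; inactive = mean lysis activity below 80%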
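Material – Cryptococcus neoformans yeast cells · Quantity – 5 × 10^6 yeast cells/mL · Buffer or medium – YPD medium · Compound – single dose · Timing – 4 h static compound exposure, 37 °C, read 1 h post-reagent · Signal – adenylate kinase release luminescence · Read-out basis – lysis from increased AK signal · Benchmarks – Clomiphene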
AID977621: growth inhibition of wild-type GFP E. coli, dose response, H69 mutant RFP, cherry-pick; shares compounds with rRNA inh HTS; E. coli wild-type GFP strain growth, fluorescence, 24 h; activity change, negative = inhibition at 50 µM; 1,900 tested, under 10 active;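 active = Wild-type ribosome reporter drop at least double the humanized mutant ribosome reporter drop, growth loss under a set limit; inconclusive = no clear call, values can overlap the other calls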;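 also: wild-type GFP and H69 mutant RFP strains grown together 50/50 in each well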
AID977628: E. coli growth inhibition, wild-type GFP versus h24 humanized RFP strain, dose response, h24 mutant RFP vs wild-type GFP, cherry-pick. E. coli WT GFP strain growth, fluorescence, 24 h. shares compounds with rRNA inh HTS. 1,900 tested, under 10 active. activity change, negative = inhibition at 50 µM;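 active = compound lowering the normal-ribosome reporter at least twice as much as the humanized-ribosome reporter, growth loss under a set limit; inconclusive = no clear call, values can overlap the other calls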;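 also: wild-type GFP and h24 humanized RFP strains co-cultured 1 to 1 per well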
* hit, by the source's call; ? = inconclusive; . = no result given; [ ] = remark or other dose.

SMILES	rRNA inh HTS	HIV Env fusion	PGC1a acetyl inh	FGF22 binding	ERAP1 inh	Cneo AK release	AID977621	AID977628
CCn1ncc(Br)c1C(=O)Nc1ccc2c(c1)OCCO2	-20.9*	-5.0	-1.9	0.1	-4.8	.	.	-9.95
CN1CCN(C(=O)C[C@H]2CC[C@@H]3[C@H](COC[C@H](O)CN3C(=O)Nc3cc(Cl)cc(Cl)c3)O2)CC1	-29.8	.	4.2	0.1	-1.0	-2.1	.	.
Cc1ccc(C(C)C)c(OCC(=O)NCC(c2cccs2)N2CCOCC2)c1 (stereo unspecified)	7.4	-16.1	.	-0.4	0.4	-1.3	.	.
Cc1nn(Cc2cccc(F)c2)c(C)c1NC(=O)c1c(Cl)cnn1C	-18.1*	-11.1	.	0.1	3.5	.	-4.82	-0.98
O=C(Cc1n[nH]c(=O)[nH]c1=O)N/N=C/c1ccccc1	17.9	19.3	-3.8	.	1.0	-1.0	.	.
CN1C(=O)c2cc(NS(=O)(=O)c3cccc(F)c3)ccc2OC[C@H]2O[C@@H](CC(=O)O)CC[C@@H]21	-0.4	.	4.0	-0.1	-5.5	-1.7	.	.
CC1Cc2cc(S(=O)(=O)N3CCN(c4cccc(Cl)c4)CC3)ccc2N1C(=O)C1CC1 (stereo unspecified)	-25.5*	12.5	2.9	0.1	3.7	-1.7	-5.45	-8.8
CC(=O)Nc1cccc(NC(=O)c2c(-c3c(Cl)cccc3Cl)noc2C)c1	-17.1*	.	11.2	0.1	1.3	2.5	-0.738	-1.98
COCCNC(=O)C[C@@H]1C[C@H]2c3cc(N(C)C)ccc3O[C@H]2[C@H](CO)O1	3.3	-10.1[16.7 µM]	2.3	-0.6	-2.4	-3.6	.	.
C[C@H](CO)N1C[C@H](C)[C@@H](CN(C)Cc2ccncc2)OCc2ccccc2-c2c(n(C)c3ccccc23)C1=O	-21.9*	.	0.6	0.0	-1.9	0.4	3.48	.
Cc1cc(NC(=O)CSCC(=O)N(C)Cc2ccc(Cl)c(Cl)c2)no1	-7.0	6.6	-2.4	0.0	-3.1	0.7	.	.
CC(C)N1CC2(CC(c3ccccc3C(F)(F)F)=NO2)CN1C(=O)c1ccco1 (stereo unspecified)	-20.5*	14.8	-15.3	-0.1	.	.	.	?
CCNc1nc(NCC)nc(N(C#N)CCOc2ccccc2)n1	3.1	18.5	.	-0.1	24.0	.	.	.
CCOCCCNC(=O)CN1C(=O)/C(=C/c2ccccc2C)Sc2ccccc21	-7.7	17.3	.	42.4	-0.4	-0.1	.	.
Cc1ccc(CNC(C)c2ccccc2)cc1 (stereo unspecified)	.	-13.9	8.9	.	.	-10.9	.	.
O=C(Nc1cccc2ccccc12)c1ccc([N+](=O)[O-])o1	-19.1*	-13.7	.	-0.1	2.4	-0.5	?	.
C[C@H]1CN([C@@H](C)CO)C(=O)c2c(c3ccccc3n2C)-c2ccccc2CO[C@@H]1CN(C)Cc1ccncc1	-28.9*	.	8.6	0.1	2.0	-0.1	.	1.51
O=C(C[C@H]1C=C[C@@H](NS(=O)(=O)c2ccccc2)[C@@H](CO)O1)N1CCc2ccccc2C1	-5.8	9.7[16.7 µM]	-4.9	0.2	0.9	-1.9	.	.
COCCN1Cc2cc3cc(C)ccc3nc2SC1=Nc1ccc(OC)cc1	12.2	18.2	7.7	0.3	-0.9	.	.	.
COC(=O)c1cc2c(c3c4cc(F)ccc4n(S(=O)(=O)c4cccc(C)c4)c13)C(=O)N(Cc1ccco1)C2	-16.9*	-8.1	.	0.0	-3.0	.	-19	-9.79
CCC(=O)N(C)C[C@H]1Oc2cc(C#CC(C)(C)O)ccc2S(=O)(=O)N([C@H](C)CO)C[C@H]1C	2.3	-9.0[16.7 µM]	-0.8	-0.1	1.0	1.1	.	.
S=C(NCCCN1CCOCC1)NCCCN1CCOCC1	21.8	-24.5	0.6	0.1	1.2	-4.4	.	.

Compound activity deposited in PubChem by Broad Institute.
